SMILES strings stand for the structures. Activity calls are given as the source filed them. The calls are words filed in the database; no cut-off is given here. Where only a bound is given, the exact number is not on record here.

The test system of data set [1] is NCI-H1975. The experiment in a line: Antiproliferative activity against human NCI-H1975 cells harboring EGFR L858R/T790M mutant after 72 hrs by MTT assay. It is filed as functional, cell-based. Conditions: NCI-H1975, 72 h.
The nature of data set [2]: cells. It is filed as functional, cell-based. Conditions: Homo sapiens, HCC827, 72 h.
Data set [3] can be described thus: Chemical stability of the compound in buffer solution assessed as compound remaining at 50 uM at pH 7.4 after 24 hrs by LC-UV analysis. Conditions: read-out: Stability. It counts as physicochemical. Put shortly: (§1)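 1 mM DMSO stocks diluted to 50 µM final (5% v/v DMSO) in prewarmed 0.01 M PBS pH 7.4 or 0.01 M borate buffer pH 9.0. Incubated at 37 °C for 24 h, mixed with equal volume acetonitrile, analysed by C18 RP-HPLC with UV detection at 281 nm; percent remaining, mean ± SD, n = 3.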

Data set [4] in a line: L-cysteine reactivity assessed as compound remaining at 50 uM after 1 hr at pH 7.4 by LC-UV analysis. Conditions: read-out: Activity. It is filed as physicochemical. Put shortly:
(§2)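 Freshly prepared thiol (DTT, reduced GSH or L-cysteine; 2 mM) added to PBS pH 7.4 containing test compound, incubated 1 h at 37 °C. Remaining parent measured by HPLC-UV (C18, 281 nm); mean ± SD, n = 3.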

The nature of data set [5]: Chemical stability of the compound in buffer solution assessed as compound remaining at 50 uM at pH 9 after 24 hrs by LC-UV analysis. It counts as physicochemical. Put shortly: as §1
A short description of data set [6]: cells. It is filed as ADME, cell-based. The note with it: Homo sapiens, 16HBE14o-, 72 h.
Data set [7] can be described thus: cells. It is filed as functional, cell-based. Conditions: Homo sapiens, BEAS-2B, 72 h.
Data set [8] is described as follows: DTT reactivity assessed as compound remaining at 50 uM after 1 hr at pH 7.4 by LC-UV analysis. The note with it: read-out: Activity. It counts as physicochemical. Put shortly:
as §2

A short description of data set [9]: GSH reactivity assessed as compound remaining at 50 uM after 1 hr at pH 7.4 by LC-UV analysis. It counts as physicochemical. The note with it: read-out: Activity. Put shortly: as §2
For data set [10], the target named is Epidermal growth factor receptor (Homo sapiens, UniProt P00533, L858R). It counts as protein assay.
Epidermal growth factor receptor (Homo sapiens, UniProt P00533, L858R), sequence (P00533 25-1210 L858R limits assumed): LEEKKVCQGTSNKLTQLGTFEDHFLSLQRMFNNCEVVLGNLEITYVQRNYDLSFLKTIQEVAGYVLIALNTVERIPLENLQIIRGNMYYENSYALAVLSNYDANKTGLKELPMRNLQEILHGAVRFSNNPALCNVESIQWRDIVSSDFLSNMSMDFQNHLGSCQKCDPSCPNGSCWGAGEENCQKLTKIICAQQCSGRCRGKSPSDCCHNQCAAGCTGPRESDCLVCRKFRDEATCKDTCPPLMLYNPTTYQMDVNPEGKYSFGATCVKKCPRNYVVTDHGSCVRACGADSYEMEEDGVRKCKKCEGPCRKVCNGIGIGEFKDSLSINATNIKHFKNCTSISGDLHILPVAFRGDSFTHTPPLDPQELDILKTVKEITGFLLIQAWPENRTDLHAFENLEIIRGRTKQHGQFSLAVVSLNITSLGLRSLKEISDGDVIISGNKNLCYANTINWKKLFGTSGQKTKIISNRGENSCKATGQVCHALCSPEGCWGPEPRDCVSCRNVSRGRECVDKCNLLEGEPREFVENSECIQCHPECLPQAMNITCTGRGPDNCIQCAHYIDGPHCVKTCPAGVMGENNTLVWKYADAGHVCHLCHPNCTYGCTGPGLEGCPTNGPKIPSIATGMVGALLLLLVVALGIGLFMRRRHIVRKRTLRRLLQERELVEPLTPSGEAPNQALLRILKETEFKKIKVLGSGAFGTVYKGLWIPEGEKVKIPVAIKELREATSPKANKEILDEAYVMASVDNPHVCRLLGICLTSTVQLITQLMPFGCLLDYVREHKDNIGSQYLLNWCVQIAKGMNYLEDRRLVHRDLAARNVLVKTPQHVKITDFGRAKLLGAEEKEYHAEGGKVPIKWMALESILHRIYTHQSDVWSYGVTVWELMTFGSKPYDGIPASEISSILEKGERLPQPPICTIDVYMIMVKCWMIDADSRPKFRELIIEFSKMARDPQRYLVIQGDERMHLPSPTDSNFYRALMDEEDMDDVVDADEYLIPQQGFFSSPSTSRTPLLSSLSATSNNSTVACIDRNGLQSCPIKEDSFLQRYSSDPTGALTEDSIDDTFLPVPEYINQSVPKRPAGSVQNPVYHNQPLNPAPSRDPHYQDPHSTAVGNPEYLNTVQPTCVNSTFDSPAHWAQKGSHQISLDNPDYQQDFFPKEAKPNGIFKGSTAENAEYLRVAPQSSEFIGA
In another data set the test system is A549. Kind of data set: cells. It counts as functional, cell-based. The note with it: Homo sapiens, A549, 72 h.
Data set [11] addresses Epidermal growth factor receptor (Homo sapiens, UniProt P00533).
For data set [12], the target named is Epidermal growth factor receptor (Homo sapiens, UniProt P00533, L858R/T790M). It is filed as protein assay.
Epidermal growth factor receptor (Homo sapiens, UniProt P00533, L858R/T790M), sequence (P00533 25-1210 T790M/L858R limits assumed): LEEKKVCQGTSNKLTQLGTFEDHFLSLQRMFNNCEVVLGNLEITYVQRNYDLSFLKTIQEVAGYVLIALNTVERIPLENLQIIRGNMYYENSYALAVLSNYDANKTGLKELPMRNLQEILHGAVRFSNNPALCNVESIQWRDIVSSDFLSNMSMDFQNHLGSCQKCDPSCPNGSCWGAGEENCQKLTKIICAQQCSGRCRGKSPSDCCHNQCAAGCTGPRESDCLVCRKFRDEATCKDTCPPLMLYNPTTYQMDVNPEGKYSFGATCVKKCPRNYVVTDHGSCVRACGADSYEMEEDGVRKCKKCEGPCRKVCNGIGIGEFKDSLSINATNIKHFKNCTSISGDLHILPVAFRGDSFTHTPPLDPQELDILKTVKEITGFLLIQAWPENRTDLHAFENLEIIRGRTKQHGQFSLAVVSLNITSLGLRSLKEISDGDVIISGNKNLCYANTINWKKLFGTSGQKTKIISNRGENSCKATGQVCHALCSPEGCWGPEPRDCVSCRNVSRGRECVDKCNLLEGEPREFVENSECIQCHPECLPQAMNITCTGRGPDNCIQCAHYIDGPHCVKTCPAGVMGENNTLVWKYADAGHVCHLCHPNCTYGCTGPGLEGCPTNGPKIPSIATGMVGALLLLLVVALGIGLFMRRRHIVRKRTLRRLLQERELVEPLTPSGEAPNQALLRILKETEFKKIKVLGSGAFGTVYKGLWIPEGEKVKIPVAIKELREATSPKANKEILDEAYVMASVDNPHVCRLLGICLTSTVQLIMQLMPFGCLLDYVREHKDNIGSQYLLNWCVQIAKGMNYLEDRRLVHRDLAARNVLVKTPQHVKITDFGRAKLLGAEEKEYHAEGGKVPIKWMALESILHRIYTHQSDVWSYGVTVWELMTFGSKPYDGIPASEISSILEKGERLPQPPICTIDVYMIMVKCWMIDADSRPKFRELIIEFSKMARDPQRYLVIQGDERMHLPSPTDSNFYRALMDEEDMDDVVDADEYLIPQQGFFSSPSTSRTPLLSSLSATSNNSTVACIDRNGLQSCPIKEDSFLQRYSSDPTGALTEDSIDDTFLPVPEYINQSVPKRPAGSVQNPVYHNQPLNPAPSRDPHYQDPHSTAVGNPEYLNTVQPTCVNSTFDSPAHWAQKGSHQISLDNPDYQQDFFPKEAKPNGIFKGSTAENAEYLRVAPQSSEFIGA
The nature of data set [13]: (§3) Stability of the compound in rat plasma assessed as compound remaining at 50 uM at pH 7.4 after 24 hrs by LC-UV analysis. Conditions: pH 7.4, read-out: Stability. It is filed as ADME, cell-free. Put shortly: (§4)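 Rat plasma diluted to 50% (v/v) with 0.1 M PBS pH 7.4 and spiked with compound from a DMSO stock, then incubated 24 h at 37 °C. Two volumes acetonitrile added, centrifuged (4 °C, 14,000 g, 15 min), supernatant run on RP-HPLC with UV at 281 nm; percent remaining, n = 3.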

In another data set the test system is A-431. The experiment in a line: cells. It is filed as functional, cell-based. The note with it: Homo sapiens, A-431, 72 h.
The target in data set [14] is RAC-alpha serine/threonine-protein kinase (Homo sapiens) (UniProt P31749). Kind of data set: Inhibition of Akt phosphorylation in human H1975 cells harboring EGFR L858R/T790M mutant at 1 uM by Western blotting analysis. It is filed as cell-based. Put shortly: (§5)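 Lysates (50 µg/lane) separated on 7.5% SDS-PAGE and blotted to nitrocellulose. Probed for total and phospho-EGFR (Tyr1068), Akt (Ser473) and ERK (Thr202/Tyr204) plus β-actin; HRP secondaries with ECL detection.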

In data set [15] the test system is NCI-H1975. Kind of data set: Antiproliferative activity against human NCI-H1975 cells harboring EGFR L858R/T790M mutant at 5 uM after 72 hrs by MTT assay in presence of 1 to 20 uM haemoglobin NO scavenger. It counts as functional, cell-based. Conditions: in the assay text read “24 hrs” for “72 hrs”. Put shortly:
(§6)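 Cells pretreated 1 h with hemoglobin (0, 1, 5, 10 or 20 µM) as NO scavenger, then exposed to 5 µM test compound for 24 h; growth read by MTT assay.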

The subject of the next data set is H1975. The note with it: Homo sapiens, at 1 µM.
The subject of the next data set is HCC827. The experiment in a line: Antiproliferative activity against gefitinib-sensitive human HCC827 cells bearing EGFR del E746_A750 mutant at 5 uM after 72 hrs by MTT assay in presence of 1 to 20 uM haemoglobin NO scavenger. Conditions: in the assay text read “24 hrs” for “72 hrs”. It is filed as functional, cell-based. Put shortly:
as §6

Data set [16] has as its system NCI-H1975. Kind of data set: Induction of NO production in human NCI-H1975 cells harboring EGFR L858R/T790M mutant at 100 uM incubated for 150 mins. It counts as functional, cell-based. Put shortly:
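H1975 or 16HBE cells (1 × 10⁶/well) exposed to 100 µM compound for 150 min, then harvested and lysed. Lysates mixed with Griess reagent for 10 min and absorbance read at 540 nm. Nitrite quantified against a […] standard curve, with diluent-treated cells as background.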

Data set [17] deals with Epidermal growth factor receptor (Homo sapiens), P00533 [L858R,T790M]. The experiment in a line: Inhibition of EGFR phosphorylation in human H1975 cells harboring EGFR L858R/T790M mutant at 0.1 uM by Western blotting analysis. It is filed as cell-based. Put shortly: as §5
Epidermal growth factor receptor (Homo sapiens), P00533 [L858R,T790M], sequence (P00533 whole entry T790M/L858R, looked up): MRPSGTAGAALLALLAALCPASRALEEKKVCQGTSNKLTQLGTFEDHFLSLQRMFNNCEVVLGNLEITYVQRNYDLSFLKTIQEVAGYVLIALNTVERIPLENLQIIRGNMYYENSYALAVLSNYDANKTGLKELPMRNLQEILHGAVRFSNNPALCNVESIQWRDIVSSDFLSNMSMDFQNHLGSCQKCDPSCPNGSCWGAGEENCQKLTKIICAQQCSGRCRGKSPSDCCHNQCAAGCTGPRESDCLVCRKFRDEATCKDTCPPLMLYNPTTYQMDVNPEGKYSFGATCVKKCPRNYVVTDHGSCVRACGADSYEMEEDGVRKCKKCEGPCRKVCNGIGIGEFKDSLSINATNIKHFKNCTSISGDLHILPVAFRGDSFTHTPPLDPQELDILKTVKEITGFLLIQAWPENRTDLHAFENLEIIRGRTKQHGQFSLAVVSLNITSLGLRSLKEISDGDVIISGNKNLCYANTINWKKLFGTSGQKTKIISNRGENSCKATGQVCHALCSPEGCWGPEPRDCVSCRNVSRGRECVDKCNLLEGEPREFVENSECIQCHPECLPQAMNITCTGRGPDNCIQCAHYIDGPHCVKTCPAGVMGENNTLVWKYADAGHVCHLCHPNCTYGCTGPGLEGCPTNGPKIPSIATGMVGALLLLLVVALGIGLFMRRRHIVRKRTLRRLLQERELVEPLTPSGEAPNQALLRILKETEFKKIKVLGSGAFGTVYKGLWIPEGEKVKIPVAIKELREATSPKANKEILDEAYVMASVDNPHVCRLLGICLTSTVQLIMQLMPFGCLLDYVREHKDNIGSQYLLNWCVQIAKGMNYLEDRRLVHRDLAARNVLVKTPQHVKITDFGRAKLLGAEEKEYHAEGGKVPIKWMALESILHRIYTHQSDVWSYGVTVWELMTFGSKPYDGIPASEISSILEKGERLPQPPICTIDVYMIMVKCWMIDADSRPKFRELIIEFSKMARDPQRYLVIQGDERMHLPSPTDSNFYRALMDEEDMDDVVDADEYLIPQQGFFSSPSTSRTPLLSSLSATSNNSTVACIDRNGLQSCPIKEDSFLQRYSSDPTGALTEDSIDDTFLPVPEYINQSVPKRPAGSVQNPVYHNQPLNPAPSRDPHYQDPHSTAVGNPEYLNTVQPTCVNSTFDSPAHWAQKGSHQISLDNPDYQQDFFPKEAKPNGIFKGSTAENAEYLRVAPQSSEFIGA
The test system is the same in data set [18]. The experiment in a line: Inhibition of EGFR phosphorylation in human H1975 cells harboring EGFR L858R/T790M mutant by Western blotting analysis. It is filed as cell-based. Put shortly:
as §5

Data set [19] has the same test system. The note with it: H1975, at 1 µM.
The subject of the next data set is Plasma. Described as §3. It counts as ADME, cell-free. Conditions: pH 7.4, 24 h, 50 µM, BLD = below limit of detection. Put shortly:
as §4

Epidermal growth factor receptor (Homo sapiens, UniProt P00533), sequence (P00533 whole entry): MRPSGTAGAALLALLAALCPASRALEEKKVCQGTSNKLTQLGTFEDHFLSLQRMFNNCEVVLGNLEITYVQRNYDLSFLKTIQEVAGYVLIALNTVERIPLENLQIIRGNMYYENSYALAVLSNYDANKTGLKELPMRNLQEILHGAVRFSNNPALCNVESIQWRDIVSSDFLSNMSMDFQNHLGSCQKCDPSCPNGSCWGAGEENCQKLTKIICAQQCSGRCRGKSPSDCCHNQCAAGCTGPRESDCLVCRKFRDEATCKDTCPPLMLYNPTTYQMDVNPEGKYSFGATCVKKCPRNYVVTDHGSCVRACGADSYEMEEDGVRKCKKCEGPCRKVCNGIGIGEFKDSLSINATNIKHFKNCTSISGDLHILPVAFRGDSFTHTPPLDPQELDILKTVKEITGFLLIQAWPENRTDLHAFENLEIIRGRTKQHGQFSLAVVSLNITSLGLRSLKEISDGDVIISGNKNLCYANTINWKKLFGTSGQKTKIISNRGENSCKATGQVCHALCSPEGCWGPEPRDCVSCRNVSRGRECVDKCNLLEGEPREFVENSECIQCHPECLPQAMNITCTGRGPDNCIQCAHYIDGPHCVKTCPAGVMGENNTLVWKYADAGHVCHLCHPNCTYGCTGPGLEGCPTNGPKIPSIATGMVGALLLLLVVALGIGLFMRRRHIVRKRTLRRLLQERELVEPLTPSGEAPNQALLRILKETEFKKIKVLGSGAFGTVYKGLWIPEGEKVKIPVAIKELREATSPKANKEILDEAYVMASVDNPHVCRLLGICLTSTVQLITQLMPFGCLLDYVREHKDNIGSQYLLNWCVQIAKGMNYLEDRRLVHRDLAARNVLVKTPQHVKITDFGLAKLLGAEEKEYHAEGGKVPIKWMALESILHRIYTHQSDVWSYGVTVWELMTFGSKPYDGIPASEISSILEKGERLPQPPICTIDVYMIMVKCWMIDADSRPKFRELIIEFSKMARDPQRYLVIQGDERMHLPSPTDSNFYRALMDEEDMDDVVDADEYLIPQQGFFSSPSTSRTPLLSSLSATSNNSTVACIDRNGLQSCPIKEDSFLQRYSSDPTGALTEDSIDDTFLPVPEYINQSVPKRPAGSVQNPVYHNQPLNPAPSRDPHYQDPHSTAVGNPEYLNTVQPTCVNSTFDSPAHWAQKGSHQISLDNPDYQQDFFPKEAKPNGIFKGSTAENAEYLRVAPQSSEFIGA

For the compound `COc1cc(N2CCN(C)CC2)ccc1Nc1ncc(Cl)c(Oc2cccc(NC(=O)CCN3CCN(CCO)CC3)c2)n1`, the IC50 in the data set on NCI-H1975 [1] came out at 931 nM; in “cells [2]” it was 799 nM; in the data set “cells [6]”, 2060 nM; in the data set “cells [7]” it was 1660 nM; in data set [10] it was 5870 nM; in the data set with A549, 2820 nM. Besides, the 50% inhibitory concentration (IC50) in data set [11] was found to be 2390 nM; in data set [12], 2420 nM; in the data set on A-431, 632 nM. Moreover, the remaining at 24 h, 50 µM in data set [3] came out at 99.5%; in data set [5] (buffer solution, pH 9, read-out: Stability), 81.4%; in data set [13], 105%. The remaining at 1 h, 50 µM in data set [4] is 101%; in data set [8], 101%; in data set [9], 100%.
On to `COc1cc(N2CCN(C)CC2)ccc1Nc1ncc(Cl)c(Oc2cccc(NC(=O)CCN3CCCCC3)c2)n1`, for which the half-inhibitory concentration (IC50) with NCI-H1975 [1] was 178 nM; in “cells [2]” it was 337 nM; in “cells [6]” it was 970 nM; in the data set “cells [7]” it was 365 nM; in data set [10], 4530 nM; in the data set on A549 it was 1120 nM. The IC50 was 10000 nM in data set [11], 2180 nM in data set [12] and 410 nM in the data set with A-431.
Consider `COc1cc(N2CCN(C)CC2)ccc1Nc1ncc(Cl)c(Oc2cccc(NC(=O)CCN(C)C)c2)n1`, for which the IC50 stood at 156 nM with NCI-H1975 [1]; 266 nM in the data set “cells [2]”; 1140 nM in the data set “cells [6]”; 615 nM in the data set “cells [7]”; 804 nM in data set [10]; 923 nM with A549. The IC50 in data set [11] amounted to 638 nM; in data set [12], 184 nM; in the data set with A-431 it was 545 nM.
With `COc1cc(N2CCN(C)CC2)ccc1Nc1ncc(Cl)c(Oc2cccc(NC(=O)CCN3CCN(CCOc4no[n+]([O-])c4S(=O)(=O)c4ccccc4)CC3)c2)n1`, the concentration for half-maximal inhibition (IC50) in the data set on NCI-H1975 [1] stood at 108 nM; in the data set “cells [2]” it was 130 nM; in the data set “cells [6]”, 2880 nM; in “cells [7]” it was 3370 nM; in [10], 262 nM; in the data set on A549, 8250 nM. The IC50 was 201 nM in data set [11], 263 nM in [12] and 4470 nM with A-431. Moreover, the inhibition result (in data set [14]; in the data set with H1975; in data set [17]; in data set [19]) was “Active” each time. Also, the inhibition result in the data set with NCI-H1975 [15] and with HCC827 was “inactive” in each case. For the same compound, in the data set with NCI-H1975 [16], the result was Active. Besides, the inhibition result in [18] is “Dose-dependent effect”.
For the compound `COc1cc2ncnc(Nc3ccc(F)c(Cl)c3)c2cc1OCCCN1CCOCC1`, the inhibition result in data set [14] is “inactive”. Moreover, the outcome in the data set on NCI-H1975 [16] was Active.
Consider `CCOC(=O)N1CCN(CCC(=O)Nc2cccc(Oc3nc(Nc4ccc(N5CCN(C)CC5)cc4OC)ncc3Cl)c2)CC1`, for which the half-inhibitory concentration (IC50) in the data set with NCI-H1975 [1] came out at 1600 nM; in the data set “cells [2]” it was 883 nM; in “cells [6]” it was 3700 nM; in “cells [7]”, 5780 nM; in data set [10], 2380 nM; with A549, 5280 nM. Moreover, the concentration for half-maximal inhibition (IC50) came to 698 nM in [11], 537 nM in [12] and 4530 nM in the data set with A-431.
As to `COc1cc(N2CCN(C)CC2)ccc1Nc1ncc(Cl)c(Oc2cccc(NC(=O)CCN3CCN(C)CC3)c2)n1`, the IC50 with NCI-H1975 [1] was determined as 1040 nM; in the data set “cells [2]” it was 1500 nM; in the data set “cells [6]”, 1750 nM; in the data set “cells [7]”, 412 nM; in [10], 10000 nM; in the data set on A549, 1030 nM. The IC50 stood at 7440 nM in data set [11], 4710 nM in [12] and 548 nM with A-431.
For the compound `C=CC(=O)Nc1cccc(Oc2nc(Nc3ccc(N4CCN(C)CC4)cc3OC)ncc2Cl)c1`, the figures for the IC50 with NCI-H1975 [1] and in “cells [2]” were 46 nM and 8 nM, respectively. The remaining at 24 h, 50 µM in data set [3] worked out at 101%. Also, the values for the remaining at 1 h, 50 µM in [4], in data set [8] and in data set [9] were 12.2%, 11.3% and 73.5%, respectively. Moreover, the Stability result in data set [5] (buffer, pH 9, 24 h, 50 µM, BLD = below limit of detection) was “BLD”; with Plasma, “BLD”.
For `CCN(CC)CCC(=O)Nc1cccc(Oc2nc(Nc3ccc(N4CCN(C)CC4)cc3OC)ncc2Cl)c1`, the IC50 with NCI-H1975 [1] is 166 nM; in the data set “cells [2]”, 249 nM; in “cells [6]”, 620 nM; in the data set “cells [7]”, 433 nM; in data set [10], 818 nM; with A549 it was 1000 nM. Moreover, the values for the IC50 (in data set [11]; in data set [12]; in the data set with A-431) were 877 nM, 181 nM and 291 nM, respectively.
Regarding `COc1cc(N2CCN(C)CC2)ccc1Nc1ncc(Cl)c(Oc2cccc(NC(=O)CCN3CCOCC3)c2)n1`, the IC50 is 1020 nM with NCI-H1975 [1]; 899 nM in “cells [2]”; 3600 nM in the data set “cells [6]”; 2270 nM in “cells [7]”; above 10000 nM in data set [10]; 2620 nM in the data set with A549. The IC50 was above 10000 nM in data set [11], above 10000 nM in data set [12] and 3910 nM in the data set on A-431.
`COc1cc(N2CCN(C)CC2)ccc1Nc1ncc(Cl)c(Oc2cccc(NC(=O)CCN3CCCC3)c2)n1`: the half-inhibitory concentration (IC50) amounted to 268 nM with NCI-H1975 [1]; 210 nM in the data set “cells [2]”; 1130 nM in “cells [6]”; 1890 nM in “cells [7]”; 427 nM in data set [10]; 1210 nM with A549. For the same compound, the results for the concentration for half-maximal inhibition (IC50) (in data set [11]; in [12]; in the data set on A-431) were 525 nM, 88 nM and 804 nM, respectively.
